Test results as given in ChEMBL document CHEMBL1148262, “Stability studies of C-4',6' acetal benzylmaltosides synthesized as inhibitors of smooth muscle cell proliferation” (Bioorg Med Chem Lett, 2004).

Columns and labels:
[1] = Stability of compound determined in medium mimicking stomach as percent remaining at 18-20 hr at a pH of 1; format: ADME; conditions: pH 1
[2] = Half-life of compound at a pH of 1 was determined; format: ADME; conditions: pH 1
[3] = Half-life of compound at a pH of 1.4 was determined; format: ADME; conditions: pH 1.4
[4] = Half-life of compound at a pH of 1.9 was determined; format: ADME; conditions: pH 1.9
[5] = Half-life of compound at a pH of 2.5 was determined; format: ADME; conditions: pH 2.5
[6] = Half-life of compound at a pH of 3 was determined; format: ADME; conditions: pH 3
[7] = Half-life of compound at a pH of 3.5 was determined; format: ADME; conditions: pH 3.5
[8] = Half-life of compound at a pH of 4 was determined; format: ADME; conditions: pH 4
[9] = Half-life of compound at a pH of 4.5 was determined; format: ADME; conditions: pH 4.5
[10] = tested on: HASMC; assay: Concentration inducing 50% inhibition of Human aortic smooth muscle cell (HASMC) proliferation; format: functional, cell-based
Method in brief: (§1)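 HASMC or HAEC from passage 3–6, grown to 70–80% confluence in 24-well plates, then held 24–48 h without serum or growth factors to make them quiescent. Restimulated with serum or growth factor for 24 h with 0.5 µCi/mL ³H-thymidine. Compounds were added from 50% ethanol stock at 1–100 µM. TCA-precipitable counts were measured in triplicate, as percent of stimulated control, and IC50 was derived.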

[11] = Percent degradation of compound at a pH of 1 over a 18 hr period; format: ADME; conditions: pH 1; read-out: Degradation
[12] = Concentration inducing 50% inhibition of human aortic endothelial cell (HAEC) proliferation; format: functional, cell-based; method in brief: as §1
[13] = tested on: Rattus norvegicus; assay: In vivo percent reduction in intimal thickening rat balloon injury model at a dose of 100 mg/kg; Range is 18-39 %; format: functional

Row | Compound | Remaining [1] | half-life [2] | half-life [3] | half-life [4] | half-life [5] | half-life [6] | half-life [7] | half-life [8] | half-life [9] | degraded at 18 h [11] | IC50 [10] | IC50 [12] | Reduction [13]
1 | CC(=O)Nc1cc(CO[C@@H]2O[C@@H](COC(=O)c3ccccc3)[C@H](O[C@H]3OC4CO[C@@H](Cc5ccccc5)OC4[C@H](O)[C@@H]3O)[C@H](O)[C@@H]2O)ccc1Cl (stereo not given in full) | 94% | > 20 h | > 20 h | > 20 h | > 20 h | > 20 h | > 20 h | > 20 h | > 20 h |  | 0.035 µM |  | 
2 | CC(=O)Nc1cc(CO[C@@H]2O[C@@H](COC(=O)c3ccccc3)[C@H](O[C@H]3OC4CO[C@@H](c5ccc([N+](=O)[O-])cc5)OC4[C@H](O)[C@@H]3O)[C@H](O)[C@@H]2O)ccc1Cl (stereo not given in full) |  |  |  |  |  |  |  |  |  |  | 0.003 µM | 0.368 µM | 
3 | CC(=O)Nc1cc(CO[C@@H]2O[C@@H](COC(=O)c3ccccc3)[C@H](O[C@H]3OC4CO[C@@H](c5ccncc5)OC4[C@H](O)[C@@H]3O)[C@H](O)[C@@H]2O)ccc1Cl (stereo not given in full) | 97% | > 20 h | > 20 h | > 20 h | > 20 h | > 20 h | > 20 h | > 20 h | > 20 h |  | 0.003 µM |  | 
4 | CC(=O)Nc1cc(CO[C@@H]2O[C@@H](COC(=O)c3ccccc3)[C@H](O[C@H]3O[C@@H](CO)[C@@H](O)[C@H](O)[C@@H]3O)[C@H](O)[C@@H]2O)ccc1Cl |  |  |  |  |  |  |  |  |  |  | 34.9 µM |  | 
5 | CC(=O)Nc1cc(CO[C@@H]2O[C@@H](COC(=O)c3ccccc3)[C@H](O[C@H]3OC4CO[C@@H](c5ccc(Cl)cc5)OC4[C@H](O)[C@@H]3O)[C@H](O)[C@@H]2O)ccc1Cl (stereo not given in full) | 0% | 1.7 h | 4 h | 13.3 h | > 20 h | > 20 h | > 20 h | > 20 h | > 20 h |  | 0.023 µM | 0.324 µM | 

Further lines, with some results ahead:

Row | Remaining [1] | half-life [2] | half-life [3] | half-life [4] | half-life [5] | half-life [6] | half-life [7] | half-life [8] | half-life [9] | degraded at 18 h [11] | Compound | IC50 [10] | IC50 [12] | Reduction [13]
6 | 68% | > 20 h | > 20 h | > 20 h | > 20 h | > 20 h | > 20 h | > 20 h | > 20 h | 32% | CC(=O)Nc1cc(CO[C@@H]2O[C@@H](COC(=O)c3ccccc3)[C@H](O[C@H]3OC4CO[C@@H](C)OC4[C@H](O)[C@@H]3O)[C@H](O)[C@@H]2O)ccc1Cl (stereo not given in full) | 0.103 µM | 0.257 µM | 
7 | 53% | > 20 h | > 20 h | > 20 h | > 20 h | > 20 h | > 20 h | > 20 h | > 20 h |  | CC(=O)Nc1cc(CO[C@@H]2O[C@@H](COC(=O)c3ccccc3)[C@H](O[C@H]3OC4CO[C@@H](C(C)C)OC4[C@H](O)[C@@H]3O)[C@H](O)[C@@H]2O)ccc1Cl (stereo not given in full) | 0.003 µM |  | 
8 | 52% | > 20 h | > 20 h | > 20 h | > 20 h | > 20 h | > 20 h | > 20 h | > 20 h |  | CC[C@@H]1OCC2O[C@H](O[C@@H]3[C@H](O)[C@H](O)[C@H](OCc4ccc(Cl)c(NC(C)=O)c4)O[C@H]3COC(=O)c3ccccc3)[C@@H](O)[C@@H](O)C2O1 (stereo not given in full) | 0.037 µM | 0.235 µM | 
9 | 0% | 1.9 h | 2.3 h | 4.2 h | 13 h | > 20 h | > 20 h | > 20 h | > 20 h | 100% | CC(=O)Nc1cc(CO[C@@H]2O[C@@H](COC(=O)c3ccccc3)[C@H](O[C@H]3OC4CO[C@@H](c5ccccc5)OC4[C@H](O)[C@@H]3O)[C@H](O)[C@@H]2O)ccc1Cl (stereo not given in full) | 0.02 µM | 0.923 µM | 39%
